Here are results for 7 compounds from ChEMBL document CHEMBL2040777, “N-Aryl-N'-(chroman-4-yl)ureas and thioureas display in vitro anticancer activity and selectivity on apoptosis-resistant glioblastoma cells: screening, synthesis of simplified derivatives, and structure-activity relationship analysis” (Eur J Med Chem, 2012).

Activity calls are given as the source filed them. No cut-off for these calls is given here.

The subject of experiment [1] is T98G. As to the kind of experiment: Selectivity index, ratio of IC50 for mouse astrocytes to IC50 for human T98G cells.
Experiment [2] relates to T98G. Kind of experiment: Growth inhibition of human T98G cells after 72 hrs by MTT assay. The experiment is classed as functional, cell-based. The procedure, abridged: (§1)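 Glioma lines were grown in RPMI with 10% heat-inactivated FCS, 4 mM glutamine, gentamicin and penicillin-streptomycin. Cells were plated for 24 h at 10,000–40,000 cells/mL, then exposed to compound for 72 h. MTT reduction to formazan was read at 570 nm (reference 630 nm). Six replicates were run.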
(In general: Formazan colour is commonly taken as a measure of viable cells.)

Experiment [3] is described as follows: Selectivity index, ratio of IC50 for mouse astrocytes to IC50 for human U373 cells. Also on record: species or system U-373MG ATCC.
Experiment [4] is described as follows: Cell cycle arrest in human U373 cells assessed as accumulation at G0/G1 phase at 3 to 10 uM after 24 hrs by propidium iodide staining-based flow cytometric analysis. The experiment is classed as functional. The settings on record: U-373MG ATCC. (In flow cytometry, cells or beads pass a laser one at a time.)
Experiment [5] relates to U-373MG ATCC. Kind of experiment: Induction of apoptosis in human U373 cells assessed as increase in subG1 cell population at 3 to 10 uM after 24 hrs by flow cytometric analysis. The experiment is classed as functional, cell-based.
Experiment [6] in a line: Growth inhibition of human U373 cells after 72 hrs by MTT assay. The experiment is classed as functional, cell-based, U-373MG ATCC. The following applies: U373 MG. The procedure, abridged:
as §1

Experiment [7] can be described thus: Growth inhibition of human Hs683 cells after 72 hrs by MTT assay. The experiment is classed as functional, cell-based. The following applies: Hs 683, 72 h. The procedure, abridged:
as §1

The test system of experiment [8] is B16-F10. As to the kind of experiment: Growth inhibition of mouse B16F10 cells after 72 hrs by MTT assay. The experiment is classed as functional, cell-based. The settings on record: B16-F10, 72 h.
Experiment [9] relates to Hs 683. Kind of experiment: Selectivity index, ratio of IC50 for mouse astrocytes to IC50 for human Hs683 cells.
A short description of experiment [10]: Cell cycle arrest in human U373 cells assessed as accumulation at G0/G1 phase at 10 to 30 uM after 24 hrs by propidium iodide staining-based flow cytometric analysis. In kind it is functional. The settings on record: U-373MG ATCC.
The nature of experiment [11]: Cytostatic activity against human U373 cells assessed as global growth ratio by measuring number of cells counted in the last and the first frame of study at 20 uM by quantitative videomicroscopic analysis. The experiment is classed as functional, U-373MG ATCC. The procedure, abridged:
(§2)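 U373 cells were cultured in 25 cm² flasks and filmed by computer-assisted phase-contrast time-lapse for 72 h, one image every 4 min. Growth level was the cell count in the last frame divided by the first. Global growth ratio was treated growth level over control growth level. Compounds were tested at 20 µM.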

The nature of experiment [12]: Growth inhibition of human U373 cells assessed as global growth ratio after 72 hrs by quantitative videomicroscopic analysis relative to untreated control. In kind it is functional, U-373MG ATCC. The settings on record: U373 MG. The procedure, abridged: as §2
In experiment [13] the test system is U-373MG ATCC. Kind of experiment: Induction of apoptosis in human U373 cells assessed as increase in subG1 cell population at 10 to 30 uM after 24 hrs by flow cytometric analysis. In kind it is functional, cell-based.
The nature of experiment [14]: Cell cycle arrest in human U373 cells assessed as accumulation at G0/G1 phase at 30 to 100 uM after 24 hrs by propidium iodide staining-based flow cytometric analysis. In kind it is functional. The following applies: U-373MG ATCC.

Consider `CC1(C)CC(NC(=S)Nc2cccc([N+](=O)[O-])c2)c2cc(Cl)ccc2O1` (stereo not drawn), for which the “Ratio IC50” value in experiment [1], in experiment [3] and in experiment [9] was 3 throughout. The IC50 in [2] amounted to 4 µM; in experiment [6], 3 µM; in experiment [7], 3 µM; in experiment [8], 6 µM. The result in experiment [4] was Active. For the same compound, the result in [5] was inactive.
For the compound `CC1(C)CC(NC(=S)Nc2ccc(Cl)cc2)c2cc(Br)ccc2O1` (stereo not drawn), the “Ratio IC50” value in experiment [1], in [3] and in experiment [9] was 2 throughout. For the same compound, the IC50 turned out to be 22 µM in experiment [2], 7 µM in [6], 9 µM in experiment [7] and 7 µM in [8]. Moreover, the outcome in [4] was Active. The outcome in experiment [5] was inactive.
In turn, `COc1ccc(Cl)cc1C(=O)NCCc1ccc(S(=O)(=O)NC(=O)NC2CCCCC2)cc1` [GLYBURIDE] came in with an IC50 in experiment [6] greater than 100 µM. The result in experiment [10] was inactive.
Take `CC1(C)CC(NC(=O)Nc2ccccc2Cl)c2cc(Cl)ccc2O1` (stereo not drawn): the “Ratio IC50” value in experiment [1], in experiment [3] and in experiment [9] was greater than 10 throughout. Further, the IC50 was 20 µM in experiment [2], 17 µM in experiment [6], 25 µM in experiment [7] and 20 µM in experiment [8]. In experiment [11], the Ratio is recorded as 0.2. Also, the IC80 in experiment [12] is 20 µM. In addition, the result in experiment [13] was inactive. The result in experiment [10] was Active.
Turning to `CC(N/C(=N\C#N)Nc1ccncc1)C(C)(C)C` (stereo not drawn) [PINACIDIL ANHYDROUS], the result in [14] was inactive. Moreover, the IC50 in experiment [6] was greater than 100 µM.
With `CC1(C)CC(NC(=S)Nc2ccc([N+](=O)[O-])cc2)c2cc(Cl)ccc2O1` (stereo not drawn), the “Ratio IC50” value in experiment [1], in experiment [3] and in experiment [9] was 2 in each case. For the same compound, the IC50 in [2] was 4 µM; in [6], 3 µM; in experiment [7], 2 µM; in experiment [8], 3 µM. The result in experiment [4] was Active. For the same compound, the outcome in [5] was inactive.
Regarding `CC1(C)CC(NC(=O)Nc2ccccc2Cl)c2cc(Br)ccc2O1` (stereo not drawn), the “Ratio IC50” value in experiment [1], in experiment [3] and in experiment [9] was greater than 10 throughout. The IC50 in experiment [2] was found to be 11 µM; in [6], 19 µM; in experiment [7], 22 µM; in experiment [8], 22 µM. Moreover, the Ratio in experiment [11] is 0.2. Further, the IC80 in experiment [12] came out at 20 µM. In addition, the result in experiment [13] was inactive. Besides, the outcome in experiment [10] was Active.

The term IC50 denotes the point on the concentration scale where inhibition reaches its midpoint. Low readings indicate greater potency, high ones weaker potency. The IC80 is the point of the concentration-response curve where the effect stands at 80%.
